Laboratory results reported in ChEMBL document CHEMBL4825663 (J Med Chem, 2021).
Calls of active or inactive are those of the source. The calls are words filed in the database; no cut-off is given here.

Tests used:
[1] = Ratio of drug concentration in BALB/c mouse liver to plasma at 20 mg/kg, po measured upto 24 hrs in presence of 10 mg/kg encequidar by LC-MS/MS analysis; assay type: ADME, organism-based
[2] = Volume of distribution in Sprague-Dawley rat at 6 mg/kg, iv measured upto 24 hrs by LC-MS/MS analysis; assay type: ADME, organism-based; conditions: in vivo
[3] = Half life in Sprague-Dawley rat at 20 mg/kg, po measured upto 24 hrs by LC-MS/MS analysis; conditions: in vivo
[4] = Clearance in Sprague-Dawley rat at 6 mg/kg, iv measured upto 24 hrs by LC-MS/MS analysis; assay type: ADME, organism-based; conditions: in vivo
[5] = tested on: MDA-MB-231; experiment: Antitumor activity against human MDA-MB-231 cells xenografted in athymic nude mouse assessed as reduction in median number of days for tumor to reach two tumor mass doubling at 20 mg/kg, po administered every other day for 4 doses in presence of 8 mg/kg encequidar and monitored for 70 to 82 days (reference value: 13.1 day); assay type: functional; conditions: time 70-82 day
[6] = tested on: SK-OV-3; experiment: Antitumor activity against human SK-OV-3 cells xenografted in athymic nude mouse assessed as tumor growth inhibition in presence of encequidar; assay type: functional
[7] = Oral bioavailability in Sprague-Dawley rat at 20 mg/kg measured upto 24 hrs by LC-MS/MS analysis; assay type: ADME, organism-based; conditions: in vivo
[8] = tested on: HT-29; experiment: Antitumor activity against human HT-29 cells xenografted in athymic nude mouse assessed as reduction in tumor growth at 40 mg/kg, po in presence of 20 mg/kg encequidar; assay type: functional; design: scale not given: the % may be the effect or the level left
[9] = Drug distribution in BALB/c mouse liver at 20 mg/kg, po measured upto 24 hrs in presence of 10 mg/kg encequidar by LC-MS/MS analysis; assay type: ADME, organism-based; conditions: in vivo
[10] = target: ATP-dependent translocase ABCB1 (Homo sapiens, UniProt P08183); experiment: Inhibition of P-gp in human Caco-2 cells assessed as reduction in paclitaxel efflux pre-incubated for 30 mins and measured after 120 mins by LC-MS/MS analysis; assay type: cell-based
ATP-dependent translocase ABCB1, sequence (P08183 whole entry): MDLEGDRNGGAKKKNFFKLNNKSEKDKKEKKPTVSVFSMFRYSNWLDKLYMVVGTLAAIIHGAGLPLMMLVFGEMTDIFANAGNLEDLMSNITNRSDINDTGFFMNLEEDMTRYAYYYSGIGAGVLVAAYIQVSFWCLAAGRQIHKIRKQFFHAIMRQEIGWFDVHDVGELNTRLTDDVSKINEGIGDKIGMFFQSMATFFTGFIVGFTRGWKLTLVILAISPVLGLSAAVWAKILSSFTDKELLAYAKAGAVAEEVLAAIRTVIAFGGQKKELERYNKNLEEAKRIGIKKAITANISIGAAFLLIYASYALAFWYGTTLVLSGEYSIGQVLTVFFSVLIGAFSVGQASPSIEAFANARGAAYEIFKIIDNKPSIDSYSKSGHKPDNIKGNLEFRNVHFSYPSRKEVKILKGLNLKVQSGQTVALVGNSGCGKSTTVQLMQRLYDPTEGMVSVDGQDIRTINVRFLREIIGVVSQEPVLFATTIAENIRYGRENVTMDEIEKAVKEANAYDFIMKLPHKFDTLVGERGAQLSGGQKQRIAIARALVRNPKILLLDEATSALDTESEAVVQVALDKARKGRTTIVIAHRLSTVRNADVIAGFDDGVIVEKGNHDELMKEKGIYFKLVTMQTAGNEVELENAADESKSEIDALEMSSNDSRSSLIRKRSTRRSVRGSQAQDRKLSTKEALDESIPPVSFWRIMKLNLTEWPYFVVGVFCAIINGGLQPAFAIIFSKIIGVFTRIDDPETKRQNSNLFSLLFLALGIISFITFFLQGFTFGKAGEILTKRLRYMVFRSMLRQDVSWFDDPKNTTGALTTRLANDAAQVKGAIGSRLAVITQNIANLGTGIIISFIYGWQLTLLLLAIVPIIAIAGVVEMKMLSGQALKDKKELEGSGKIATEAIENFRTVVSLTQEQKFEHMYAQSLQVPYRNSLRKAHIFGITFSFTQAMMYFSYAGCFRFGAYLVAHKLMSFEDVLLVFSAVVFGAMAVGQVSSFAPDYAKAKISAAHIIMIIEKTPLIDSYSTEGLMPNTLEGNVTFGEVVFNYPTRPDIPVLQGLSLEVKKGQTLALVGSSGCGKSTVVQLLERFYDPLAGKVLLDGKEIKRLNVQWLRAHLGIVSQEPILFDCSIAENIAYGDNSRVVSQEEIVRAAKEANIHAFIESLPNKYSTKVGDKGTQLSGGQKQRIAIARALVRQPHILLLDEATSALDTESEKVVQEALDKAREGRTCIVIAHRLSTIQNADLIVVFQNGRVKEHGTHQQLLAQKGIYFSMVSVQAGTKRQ
How it was run: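 Bidirectional paclitaxel transport across Caco-2 monolayers with coadministered inhibitor. Apparent permeability was measured apical-to-basal (absorption) and basal-to-apical (efflux). IC50 was derived from these permeability data.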

[11] = Drug distribution in Sprague-Dawley rat bile; assay type: ADME, tissue-based; conditions: in vivo
[12] = Tmax in Beagle dog at 10 mg/kg, po measured upto 48 hrs by LC-MS/MS analysis; conditions: in vivo
[13] = Oral bioavailability in Sprague-Dawley rat at 10 mg/kg measured upto 48 hrs by LC-MS/MS analysis; assay type: ADME, organism-based; conditions: in vivo
How it was run: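 Plasma pharmacokinetics in male Sprague-Dawley rats and male Beagle dogs (n = 3 per species), each given a single dose by IV at 3 mg/kg and by PO at 10 mg/kg. Cmax, Tmax, T1/2 and AUClast were derived for each route. F (%) was calculated from the PO and IV AUClast.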

[14] = AUClast in Beagle dog at 10 mg/kg, po measured upto 48 hrs by LC-MS/MS analysis; assay type: ADME, organism-based, Canis lupus familiaris; design: route oral, dose 10 mg/kg, time <=48; conditions: in vivo
How it was run: (§1)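 Single dose in male Sprague-Dawley rats and male Beagle dogs (n = 3 per species), given 3 mg/kg IV or 10 mg/kg PO. Plasma was sampled to derive Cmax, Tmax, T1/2 and AUClast by each route. Oral bioavailability (F) was calculated from the PO and IV AUClast.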

[15] = target: T1, Multidrug and toxin extrusion protein 1 (Homo sapiens, UniProt Q96FL8); experiment: Inhibition of human MATE1 assessed as reduction in intracellular probe substrate accumulation upto 100 uM by microplate scintillation counter analysis relative to control; assay type: cell-based
T1 sequence (Q96FL8 whole entry): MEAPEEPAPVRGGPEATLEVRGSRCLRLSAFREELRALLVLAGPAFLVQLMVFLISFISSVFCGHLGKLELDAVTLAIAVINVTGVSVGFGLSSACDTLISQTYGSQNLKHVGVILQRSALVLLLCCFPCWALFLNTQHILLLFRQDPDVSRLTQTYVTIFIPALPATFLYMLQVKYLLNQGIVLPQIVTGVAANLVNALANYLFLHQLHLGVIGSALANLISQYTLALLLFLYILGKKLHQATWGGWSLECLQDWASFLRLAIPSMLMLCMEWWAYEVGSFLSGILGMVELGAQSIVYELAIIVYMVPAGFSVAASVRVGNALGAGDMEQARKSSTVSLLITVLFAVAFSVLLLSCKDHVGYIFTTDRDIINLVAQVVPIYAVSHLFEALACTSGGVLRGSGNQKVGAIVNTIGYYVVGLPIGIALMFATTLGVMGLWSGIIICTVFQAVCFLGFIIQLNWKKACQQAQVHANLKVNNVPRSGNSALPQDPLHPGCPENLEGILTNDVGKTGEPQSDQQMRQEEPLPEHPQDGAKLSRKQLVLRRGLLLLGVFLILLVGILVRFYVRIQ
How it was run: (§2)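 Cellular uptake-inhibition assays used Chinese hamster ovary, HEK293 or MDCKII cells stably expressing the respective human SLC transporter, run alongside the corresponding control cells. Inhibitor was tested at concentrations up to 100 μM.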

[16] = AUClast in Sprague-Dawley rat at 3 mg/kg, iv measured upto 48 hrs by LC-MS/MS analysis; assay type: ADME, organism-based; design: route intravenous, dose 3 mg/kg, time <=48; conditions: in vivo; how it was run: as §1
[17] = Tmax in Sprague-Dawley rat at 10 mg/kg, po measured upto 48 hrs by LC-MS/MS analysis; conditions: in vivo
[18] = target: T2, Multidrug and toxin extrusion protein 2 (Homo sapiens, UniProt Q86VL8); experiment: Inhibition of human MATE2K assessed as reduction in intracellular probe substrate accumulation upto 100 uM by microplate scintillation counter analysis relative to control; assay type: cell-based; how it was run: as §2
T2 sequence (Q86VL8 whole entry): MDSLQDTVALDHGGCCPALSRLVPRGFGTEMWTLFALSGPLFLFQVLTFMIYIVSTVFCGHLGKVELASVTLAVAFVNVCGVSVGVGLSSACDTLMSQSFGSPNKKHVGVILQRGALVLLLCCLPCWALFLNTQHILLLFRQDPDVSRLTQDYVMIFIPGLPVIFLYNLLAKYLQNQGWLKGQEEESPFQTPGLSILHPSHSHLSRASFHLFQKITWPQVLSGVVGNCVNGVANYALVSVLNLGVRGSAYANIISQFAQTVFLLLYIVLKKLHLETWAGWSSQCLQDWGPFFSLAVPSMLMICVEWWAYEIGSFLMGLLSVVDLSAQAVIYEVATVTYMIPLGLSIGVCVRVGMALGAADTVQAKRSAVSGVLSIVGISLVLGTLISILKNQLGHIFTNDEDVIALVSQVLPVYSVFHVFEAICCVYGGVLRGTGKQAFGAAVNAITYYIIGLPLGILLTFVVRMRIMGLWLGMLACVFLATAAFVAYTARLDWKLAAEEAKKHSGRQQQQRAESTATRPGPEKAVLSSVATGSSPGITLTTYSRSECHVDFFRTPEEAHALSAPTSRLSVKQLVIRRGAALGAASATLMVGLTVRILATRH

| Compound | Kp at 24 h [1] | Vd [2] [L/kg] | half-life at 24 h [3] [h] | clearance [4] [mL/min] | Time [5] [days] | Activity [6] | bioavailability [7] [%] | Activity [8] [%] | Drug uptake [9] | IC50 [10] [nM] | Drug uptake [11] | Tmax [12] [h] | bioavailability [13] [%] | AUC(0-t) at 48 h [14] [ng·h/mL] | inhibition (INH) [15] [%] | AUC(0-t) at 48 h [16] [ng·h/mL] | Tmax [17] [h] | inhibition (INH) [18] [%] |
| --- | --- | --- | --- | --- | --- | --- | --- | --- | --- | --- | --- | --- | --- | --- | --- | --- | --- | --- |
| CC(=O)O[C@H]1C(=O)[C@@]2(C)[C@H]([C@H](OC(=O)c3ccccc3)[C@]3(O)C[C@H](OC(=O)[C@H](O)[C@@H](NC(=O)c4ccccc4)c4ccccc4)C(C)=C1C3(C)C)[C@]1(OC(C)=O)CO[C@@H]1C[C@@H]2O [PACLITAXEL] | > 1 | 23.6 | 8 | 35 | 15.1 | Active | 3.4 | 94 | Active | – | – | – | – | – | – | – | – | – |
| COc1cc2c(cc1OC)CN(CCc1ccc(-n3nnc(-c4cc(OC)c(OC)cc4NC(=O)c4cc(=O)c5ccccc5o4)n3)cc1)CC2 | – | – | – | – | – | – | – | – | – | 53 | Active | 13.3 | 6.25 | 724 | < 50 | 619 | 8 | < 50 |
